This note sets out measurements from ChEMBL document CHEMBL1158403, “Discovery of CP-533536: an EP2 receptor selective prostaglandin E2 (PGE2) agonist that induces local bone formation” (Bioorg Med Chem Lett, 2009).

For orientation: half-life means the time in which the quantity being followed falls by half. Higher therefore signals slow loss. In general, IC50 refers to the concentration that inhibits the measured activity by half. High values mean weaker potency in that assay, low ones greater potency in that assay. For orientation: EC50 means the midpoint of the concentration-response curve. The term clearance denotes the volume of plasma or blood freed of the substance per unit of time.

Data set [1] in a line: Half life in Sprague-Dawley rat at 1 mg/kg, iv. It counts as ADME, organism-based. Also on record: dose 1 mg/kg, route intravenous. As to conditions: in vivo. Put shortly:
(§1)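 Male Sprague–Dawley rats were given a single i.v. dose of 1 mg/kg. Half-life, clearance and steady-state volume of distribution were derived from the plasma pharmacokinetic profile.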

The subject of data set [2] is Rattus norvegicus. The experiment in a line: Induction of bone formation in rat assessed as bone mineral content at 3 mg/kg by peripheral quantitative computerized tomography.
The subject of data set [3] is Rattus norvegicus. The experiment in a line: Induction of bone formation in rat assessed as total bone area at 0.3 mg/kg by peripheral quantitative computerized tomography.
Data set [4] has as its system Rattus norvegicus. The experiment in a line: Induction of bone formation in rat assessed as total bone area at 1 mg/kg by peripheral quantitative computerized tomography.
Data set [5] has as its target T1, Prostaglandin E2 receptor EP2 subtype (Rattus norvegicus, UniProt Q62928). The experiment in a line: Inhibition of rat EP2 receptor expressed in HEK293 cells. It counts as cell-based. Put shortly:
(§2)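 Rat EP₂ or rat EP₄ receptor stably transfected into HEK-293 cells. Membranes were prepared from these cells for the receptor binding assay.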

For data set [6], the system named is Rattus norvegicus. The experiment in a line: Induction of bone formation in rat assessed as bone mineral density at 3 mg/kg by peripheral quantitative computerized tomography.
Data set [7] has as its system Rattus norvegicus. Kind of data set: Induction of bone formation in rat assessed as total bone area at 3 mg/kg by peripheral quantitative computerized tomography.
Data set [8] is described as follows: Volume of distribution at steady state in Sprague-Dawley rat at 1 mg/kg, iv. It counts as ADME, organism-based. Details: dose 1 mg/kg, route intravenous. As to conditions: in vivo, read-out: Vdss. Put shortly:
as §1

Data set [9] has as its system Rattus norvegicus. The experiment in a line: Induction of bone formation in rat assessed as bone mineral density at 0.3 mg/kg by peripheral quantitative computerized tomography.
In data set [10] the test system is Rattus norvegicus. Kind of data set: Induction of bone formation in rat assessed as bone mineral content at 0.3 mg/kg by peripheral quantitative computerized tomography.
For data set [11], the system named is Rattus norvegicus. The experiment in a line: Induction of bone formation in rat assessed as bone mineral content at 1 mg/kg by peripheral quantitative computerized tomography.
Data set [12] deals with T1, Prostaglandin E2 receptor EP2 subtype. The experiment in a line: Agonist activity against rat EP2 receptor expressed in HEK293 cells assessed as stimulation of cAMP release. It counts as functional, cell-based.
The nature of data set [13]: Clearance in Sprague-Dawley rat at 1 mg/kg, iv. It counts as ADME, organism-based. As to conditions: in vivo. Also on record: dose 1 mg/kg, route intravenous. Put shortly: as §1
The subject of data set [14] is Rattus norvegicus. Kind of data set: Induction of bone formation in rat assessed as bone mineral density at 1 mg/kg by peripheral quantitative computerized tomography.
The target in data set [15] is T2, Prostaglandin E2 receptor EP4 subtype (Rattus norvegicus, UniProt P43114). Kind of data set: Inhibition of rat EP4 receptor expressed in HEK293 cells. It counts as cell-based. Put shortly: as §2
T2 sequence (P43114 whole entry): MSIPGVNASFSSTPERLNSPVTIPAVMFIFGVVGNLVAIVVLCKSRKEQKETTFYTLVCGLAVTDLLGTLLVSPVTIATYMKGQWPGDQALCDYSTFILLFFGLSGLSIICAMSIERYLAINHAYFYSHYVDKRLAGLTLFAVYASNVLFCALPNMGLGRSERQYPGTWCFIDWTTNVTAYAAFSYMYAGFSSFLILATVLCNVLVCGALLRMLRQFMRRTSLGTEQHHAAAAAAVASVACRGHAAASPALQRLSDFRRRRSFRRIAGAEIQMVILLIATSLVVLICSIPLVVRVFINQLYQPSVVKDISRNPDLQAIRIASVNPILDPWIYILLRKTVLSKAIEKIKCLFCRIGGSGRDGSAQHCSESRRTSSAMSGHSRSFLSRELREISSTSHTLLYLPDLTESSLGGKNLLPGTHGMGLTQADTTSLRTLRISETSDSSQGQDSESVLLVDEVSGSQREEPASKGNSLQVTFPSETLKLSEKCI
For data set [16], the target named is T2, Prostaglandin E2 receptor EP4 subtype. Kind of data set: Agonist activity against rat EP4 receptor expressed in HEK293 cells assessed as stimulation of cAMP release. It counts as functional, cell-based.

T1 sequence (Q62928 whole entry): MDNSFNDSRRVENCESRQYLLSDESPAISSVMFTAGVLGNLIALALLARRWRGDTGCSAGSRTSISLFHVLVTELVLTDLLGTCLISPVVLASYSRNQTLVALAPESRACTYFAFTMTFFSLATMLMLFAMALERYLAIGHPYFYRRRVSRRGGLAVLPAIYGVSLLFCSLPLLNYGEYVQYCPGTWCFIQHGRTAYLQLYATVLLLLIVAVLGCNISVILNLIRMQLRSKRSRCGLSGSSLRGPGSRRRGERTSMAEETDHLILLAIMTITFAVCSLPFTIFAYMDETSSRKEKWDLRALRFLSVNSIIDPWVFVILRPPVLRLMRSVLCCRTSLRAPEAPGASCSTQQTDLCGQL

In the case of `CC(C)(C)c1ccc(CN(Cc2cccc(OCC(=O)O)c2)S(=O)(=O)c2cccnc2)cc1`, in [1], the half-life was 19.8 min. The Activity in the data set on Rattus norvegicus [2] is on record as 53.5%; in the data set with Rattus norvegicus [3], -4.7%; in the data set with Rattus norvegicus [4], 4.4%; with Rattus norvegicus [6], 27.5%; in the data set on Rattus norvegicus [7], 20.6%; in the data set with Rattus norvegicus [9] it was 7.5%. The Activity with Rattus norvegicus [10] turned out to be 2.5%; in the data set on Rattus norvegicus [11], 26.3%; with Rattus norvegicus [14], 20.7%. The values for the IC50 in data set [5] and in data set [15] were 50 nM and above 3.2 µM, respectively. Further, the Vd in data set [8] came out at 0.49 L/kg. In data set [12], the 50% effective concentration (EC50) was 0.3 nM. Further, in [13], the clearance came out at 56 mL/min/kg.

As for `CCCCCC(=O)c1ccc(CN(CCCCCCC(=O)O)S(C)(=O)=O)cc1`, the values for the IC50 in data set [5] and in data set [15] were 636 nM and above 3.2 µM, respectively. In data set [12], the EC50 was 887 nM.

`CCCCCC(O)c1ccc(CN(CCCCCCC(=O)O)S(C)(=O)=O)cc1` (centres undefined): the half-inhibitory concentration (IC50) was 93 nM in data set [5] and above 3.2 µM in data set [15]. Also, in data set [12], the half-maximal effective concentration (EC50) turned out to be 44 nM.

Regarding `CCCCC(O)c1ccc(CN(CCCCCCC(=O)O)S(C)(=O)=O)cc1` (centres undefined), the IC50 in [5] was 502 nM; in data set [15], above 3.2 µM. For the same compound, the EC50 in data set [12] amounted to 423 nM.

For the compound `CC(C)(C)c1ccc(CN(Cc2cccc(CCC(=O)O)c2)S(=O)(=O)c2ccc(Cl)cc2)cc1`, the IC50 in data set [5] is above 3200 nM; in data set [15] it was above 3.2 µM.

As for `CC(C)(C)c1ccc(CN(Cc2cccc(CCC(=O)O)c2)S(=O)(=O)c2nccs2)cc1`, the figures for the IC50 in data set [5] and in data set [15] were 63 nM and above 3.2 µM, respectively. Moreover, the half-maximal effective concentration (EC50) in data set [12] stood at 1.1 nM.

For the compound `CC(C)(C)c1ccc(CN(Cc2cccc(CCC(=O)O)c2)S(=O)(=O)c2ccccc2)cc1`, the 50% inhibitory concentration (IC50) in data set [5] is 278 nM; in data set [15], above 3.2 µM. In addition, the EC50 in data set [12] amounted to 0.2 nM.

As for `CCCCc1ccc(CN(CCCOc2cccc(C(=O)O)c2)S(C)(=O)=O)cc1`, the IC50 was 3130 nM in [5] and above 3.2 µM in data set [15].

On to `CCCCC[C@H](O)/C=C/[C@H]1[C@H](O)CC(=O)[C@@H]1C/C=C\CCCC(=O)O` [DINOPROSTONE], for which the EC50 in [16] was 0.7 nM. This compound had a concentration for half-maximal inhibition (IC50) in data set [15] of 0.0021 µM.

Consider `CCCCc1ccc(CN(Cc2cccc(CCC(=O)O)c2)S(C)(=O)=O)cc1`, for which the values for the IC50 in data set [5] and in data set [15] were 270 nM and above 3.2 µM, respectively. Further, the concentration for a half-maximal effect (EC50) in data set [12] was 34.4 nM.

Regarding `CCCCc1ccc(CN(CCCCOCC(=O)O)S(C)(=O)=O)cc1`, the IC50 in [5] was 701 nM; in [15] it was above 3.2 µM. The 50% effective concentration (EC50) in data set [12] worked out at 407 nM.

In the case of `CC(C)(C)c1ccc(CN(Cc2cccc(CCC(=O)O)c2)S(=O)(=O)c2ccccn2)cc1`, the IC50 in data set [5] was 52 nM; in data set [15], above 3.2 µM. For the same compound, the EC50 in [12] is 2.3 nM.

`CC(C)(C)c1ccc(CN(CCCCCCC(=O)O)S(C)(=O)=O)cc1`: the IC50 in data set [5] was 590 nM; in [15] it was 2.47 µM.

As for `CC(C)(C)c1ccc(CN(Cc2cccc(CCC(=O)O)c2)S(C)(=O)=O)cc1`, the figures for the half-maximal inhibitory concentration (IC50) in data set [5] and in data set [15] were 379 nM and above 3.2 µM, respectively. In [12], the EC50 was found to be 48 nM.

Take `CCCCCC(O)CCCN(CCCCCCC(=O)O)S(C)(=O)=O` (centres undefined): the concentration for half-maximal inhibition (IC50) in [5] was 225 nM; in [15], 2.53 µM. The half-maximal effective concentration (EC50) in data set [12] was determined as 134 nM.

As for `CCCCc1ccc(CN(c2ccccc2CCCC(=O)O)S(C)(=O)=O)cc1`, the 50% inhibitory concentration (IC50) in [5] was 494 nM; in [15], above 3.2 µM. In [12], the concentration giving a half-maximal response (EC50) was found to be 103 nM.

With `CCCCc1ccc(CN(CCc2ccc(CC(=O)O)cc2)S(C)(=O)=O)cc1`, the figures for the IC50 in data set [5] and in [15] were 833 nM and above 3.2 µM, respectively. Further, the half-maximal effective concentration (EC50) in data set [12] was 413 nM.

On to `CCCCCC(O)CCCN(CCCCCC(=O)O)S(C)(=O)=O` (centres undefined), for which the concentration for half-maximal inhibition (IC50) in [5] is 910 nM.

Turning to `CCCCc1ccc(CN(CCCCCCC(=O)O)S(C)(=O)=O)cc1`, the concentration for half-maximal inhibition (IC50) in data set [5] was 160 nM; in data set [15] it was above 3.2 µM. Besides, in data set [12], the EC50 turned out to be 94 nM.

Consider `CC(C)CC(O)CCCN(CCCCCCC(=O)O)S(C)(=O)=O` (centres undefined), for which the IC50 is 2500 nM in data set [5] and above 3.2 µM in [15].

For `CCCCc1ccc(CN(c2cccc(CCC(=O)O)c2)S(C)(=O)=O)cc1`, the IC50 in data set [5] was above 3200 nM; in [15], above 3.2 µM.

Regarding `CS(=O)(=O)N(CCCCCCC(=O)O)Cc1ccc(-c2ccccc2)cc1`, the IC50 was 289 nM in [5] and above 3.2 µM in data set [15]. Also, the concentration for a half-maximal effect (EC50) in [12] was found to be 457 nM.

On to `CCCCc1ccc(CN(c2ccc(CCCC(=O)O)cc2)S(C)(=O)=O)cc1`, for which the concentration for half-maximal inhibition (IC50) in data set [5] is 654 nM; in data set [15] it was above 3.2 µM. Also, in data set [12], the concentration giving a half-maximal response (EC50) stood at 587 nM.

Take `CCCCc1ccc(CN(Cc2ccccc2OCC(=O)O)S(C)(=O)=O)cc1`: the figures for the IC50 in [5] and in data set [15] were above 3200 nM and above 3.2 µM, respectively.

On to `CCCCCC(O)CCCN(CCCCC(=O)O)S(C)(=O)=O` (centres undefined), for which, in data set [5], the 50% inhibitory concentration (IC50) is above 3200 nM.

Turning to `CC(C)(C)c1ccc(CN(Cc2cccc(OCC(=O)O)c2)S(C)(=O)=O)cc1`, the figures for the half-maximal inhibitory concentration (IC50) in [5] and in data set [15] were 792 nM and above 3.2 µM, respectively. For the same compound, the half-maximal effective concentration (EC50) in data set [12] turned out to be 203 nM.
